The source of these data is ChEMBL document CHEMBL1141929, “(2R)-4-oxo-4-[3-(trifluoromethyl)-5,6-dihydro[1,2,4]triazolo[4,3-a]pyrazin-7(8H)-yl]-1-(2,4,5-trifluorophenyl)butan-2-amine: a potent, orally active dipeptidyl peptidase IV inhibitor for the treatment of type 2 diabetes” (J Med Chem, 2005).

SMILES strings stand for the structures.

Data set [1] concerns the target Dipeptidyl peptidase 2 (Homo sapiens, UniProt Q9UHL4). Nature of the data set: In vitro inhibitory concentration was measured against quiescent cell proline dipeptidase.
The nature of data set [2]: Maximum concentration in plasma of rat upon peroral dose of 2 mpk. Particulars: po, 2 mg/kg. Type of data set: ADME, organism-based. Also on record: dose 2 mpk, route oral. In outline:
(§1)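 Pharmacokinetics in rat, dog and monkey. Dosing was iv 1 mpk and po 2 mpk.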

Data set [3] is described as follows: Plasma clearance was measured in rat. Type of data set: ADME, organism-based. The settings on record: read-out: Clp. In outline: as §1
Data set [4] can be described thus: Maximum concentration in plasma of monkey upon peroral dose of 2 mpk. Type of data set: ADME, organism-based. The settings on record: cercopithecidae, po, 2 mg/kg. Also on record: dose 2 mpk, route oral. In outline:
as §1

Data set [5] in a line: Maximum concentration in plasma of dog upon peroral dose of 2 mpk. Also on record: dose 2 mpk, route oral. It is filed as ADME, organism-based, Canis lupus familiaris. Particulars: po, 2 mg/kg. In short, it runs like this:
as §1

Data set [6] can be described thus: Oral bioavailability in rat. Particulars: in vivo. Type of data set: ADME, organism-based. In short, it runs like this: as §1
For data set [7], the target named is Dipeptidyl peptidase 4 (Homo sapiens, UniProt P27487).
Sequence of Dipeptidyl peptidase 4 (P27487 whole entry): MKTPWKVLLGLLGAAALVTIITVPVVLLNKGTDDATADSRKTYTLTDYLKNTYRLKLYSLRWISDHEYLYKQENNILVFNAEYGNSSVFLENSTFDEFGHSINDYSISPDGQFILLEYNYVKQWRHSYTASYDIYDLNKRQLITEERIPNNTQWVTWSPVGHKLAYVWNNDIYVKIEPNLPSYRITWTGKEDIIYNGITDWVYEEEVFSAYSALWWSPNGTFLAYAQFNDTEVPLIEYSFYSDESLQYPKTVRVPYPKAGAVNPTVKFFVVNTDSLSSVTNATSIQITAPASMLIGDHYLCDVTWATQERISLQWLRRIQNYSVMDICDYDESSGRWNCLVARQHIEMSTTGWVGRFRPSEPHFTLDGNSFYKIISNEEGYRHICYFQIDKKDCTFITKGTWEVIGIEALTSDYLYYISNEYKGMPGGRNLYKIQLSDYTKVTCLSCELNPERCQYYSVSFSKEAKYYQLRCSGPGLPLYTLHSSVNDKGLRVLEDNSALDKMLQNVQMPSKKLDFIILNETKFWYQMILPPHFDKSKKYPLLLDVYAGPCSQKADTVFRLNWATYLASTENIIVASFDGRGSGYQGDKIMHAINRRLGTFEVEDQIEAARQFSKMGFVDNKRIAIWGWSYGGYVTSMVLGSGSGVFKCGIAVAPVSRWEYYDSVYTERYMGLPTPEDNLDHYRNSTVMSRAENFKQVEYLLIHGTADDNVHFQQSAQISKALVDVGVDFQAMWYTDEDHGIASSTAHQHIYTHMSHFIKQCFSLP
Data set [8] can be described thus: Plasma half-life was measured in monkey. It is filed as ADME. Particulars: cercopithecidae. In outline:
as §1

A short description of data set [9]: Plasma clearance was measured in dog. Type of data set: ADME, organism-based, Canis lupus familiaris. Particulars: read-out: Clp. In short, it runs like this: as §1
A short description of data set [10]: Plasma half-life was measured in dog. It is filed as ADME, cell-free, Canis lupus familiaris. In short, it runs like this:
as §1

Data set [11] is described as follows: Plasma half-life was measured in rat. It is filed as ADME, organism-based. In short, it runs like this:
as §1

In data set [12] the target is Dipeptidyl peptidase 9 (Homo sapiens, UniProt Q86TI2). Nature of the data set: In vitro inhibitory concentration was measured against dipeptidylpeptidase 9.
Sequence of Dipeptidyl peptidase 9 (Q86TI2 whole entry): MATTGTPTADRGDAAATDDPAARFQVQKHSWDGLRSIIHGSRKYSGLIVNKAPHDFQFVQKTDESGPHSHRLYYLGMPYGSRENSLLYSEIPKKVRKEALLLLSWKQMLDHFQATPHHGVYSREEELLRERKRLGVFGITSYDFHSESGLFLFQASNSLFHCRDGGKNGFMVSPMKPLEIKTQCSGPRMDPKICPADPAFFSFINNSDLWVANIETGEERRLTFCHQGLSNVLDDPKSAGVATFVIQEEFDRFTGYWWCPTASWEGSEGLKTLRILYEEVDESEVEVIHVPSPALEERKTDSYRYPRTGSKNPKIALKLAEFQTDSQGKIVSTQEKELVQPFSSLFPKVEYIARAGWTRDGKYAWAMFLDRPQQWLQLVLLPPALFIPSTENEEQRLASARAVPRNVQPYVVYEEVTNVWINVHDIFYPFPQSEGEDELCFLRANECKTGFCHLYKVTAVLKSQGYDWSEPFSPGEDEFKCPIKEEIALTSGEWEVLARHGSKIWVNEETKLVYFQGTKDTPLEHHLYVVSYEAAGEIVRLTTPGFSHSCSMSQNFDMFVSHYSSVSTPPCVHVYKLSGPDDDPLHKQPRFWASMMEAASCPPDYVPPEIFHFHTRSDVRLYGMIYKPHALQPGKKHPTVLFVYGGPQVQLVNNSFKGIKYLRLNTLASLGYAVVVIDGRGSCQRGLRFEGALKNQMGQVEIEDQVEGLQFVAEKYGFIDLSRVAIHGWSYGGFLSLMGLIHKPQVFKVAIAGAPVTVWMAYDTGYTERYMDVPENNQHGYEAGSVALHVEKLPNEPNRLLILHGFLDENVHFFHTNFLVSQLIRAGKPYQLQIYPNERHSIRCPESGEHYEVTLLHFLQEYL
The nature of data set [13]: Plasma clearance was measured in monkey. Type of data set: ADME, organism-based. Particulars: cercopithecidae, read-out: Clp. In short, it runs like this: as §1
Data set [14] in a line: Oral bioavailability in monkey. Type of data set: ADME, organism-based. Particulars: cercopithecidae, in vivo. In outline: as §1
Data set [15] is described as follows: Oral bioavailability in dog. Type of data set: ADME, organism-based, Canis lupus familiaris. The settings on record: in vivo. In outline:
as §1

The nature of data set [16]: Maximum concentration was measured in plasma of rat upon peroral dose of 2 mpk. Type of data set: ADME, organism-based. Details: dose 2 mpk, route oral. Particulars: po, 2 mg/kg. In outline: as §1
Data set [17] is described as follows: Plasma half-life was measured in plasma of rat. It is filed as ADME, cell-free. In short, it runs like this:
as §1

Data set [18] in a line: Maximum concentration was measured in plasma of dog upon peroral dose of 2 mpk. It is filed as ADME, organism-based, Canis lupus familiaris. Also on record: dose 2 mpk, route oral. Particulars: po, 2 mg/kg. In outline: as §1
Data set [19] in a line: Maximum concentration was measured in plasma of monkey upon peroral dose of 2 mpk. Type of data set: ADME, organism-based. Also on record: dose 2 mpk, route oral. The settings on record: cercopithecidae, po, 2 mg/kg. In short, it runs like this:
as §1

For orientation: IC50 means the midpoint of a concentration-inhibition curve. What is called Cmax is the maximum level reached in the sampled fluid or tissue. In general, bioavailability refers to dose-corrected exposure relative to a reference, in per cent. The half-life is how long it takes for the measured level to halve. Regarding `CCc1nnc2n1CCN(C(=O)C[C@H](N)Cc1ccc(F)c(F)c1)C2.Cl`, the results for the half-inhibitory concentration (IC50) in data set [1], in data set [7] and in data set [12] were 64 µM, 0.231 µM and over 100 µM, respectively. The Cmax in data set [2] stood at 10 nM; in [4] it was 12 nM; in data set [5] it was 730 nM. Besides, the clearance amounted to 45 mL/min/kg in data set [3], 13 mL/min/kg in data set [9] and 26 mL/min/kg in data set [13]. The bioavailability in [6] is 2%; in data set [14], 1%; in data set [15], 33%. Also, the values for the half-life in data set [8], in data set [10] and in data set [11] were 1.3 h, 2.3 h and 2.7 h, respectively.
`Cl.N[C@@H](CC(=O)N1CCn2c(nnc2C(F)(F)F)C1)Cc1cc(F)ccc1F`: the IC50 in data set [1] and in data set [12] was over 100 µM throughout. Further, in [3], the clearance is 43 mL/min/kg. In data set [6], the bioavailability amounted to 51%. The Cmax in data set [16] came out at 190 nM. This compound showed a half-life in data set [17] of 1.6 h.
As to `N[C@@H](CC(=O)N1CCn2cnnc2C1)Cc1ccc(F)c(F)c1`, the IC50 is over 10 µM in data set [1], 0.455 µM in [7] and over 100 µM in data set [12].
As for `Cl.N[C@@H](CC(=O)N1CCn2cnnc2C1)Cc1cc(F)c(F)cc1F`, the IC50 in data set [1] was over 10 µM; in data set [7], 0.068 µM; in [12], over 100 µM. The clearance in data set [3] was 40 mL/min/kg. The same compound gave a bioavailability in [6] of 3%. This compound yielded a peak concentration (Cmax) in data set [16] of 30 nM. In data set [11], the half-life is 1 h.
Consider `Cl.N[C@@H](CC(=O)N1CCn2c(nnc2C(F)(F)F)C1)Cc1cc(F)c(F)cc1F`, for which the Cmax in [18] is 2200 nM; in data set [16], 330 nM; in [19] it was 330 nM. Besides, the half-life in [8] is 3.7 h; in data set [10] it was 4.9 h; in data set [11], 1.7 h. The clearance in data set [9] turned out to be 6 mL/min/kg; in data set [13], 28 mL/min/kg. Moreover, the bioavailability is 68% in [14] and 100% in [15].
As to `Cl.N[C@@H](CC(=O)N1CCn2c(nnc2C(F)(F)F)C1)Cc1ccc(F)c(F)c1`, the IC50 in data set [1] is 98 µM; in data set [12] it was over 100 µM. Also, the clearance in data set [3] stood at 51 mL/min/kg. In data set [6], this compound registered a bioavailability of 44%. Moreover, in data set [16], the Cmax came to 140 nM. The compound further showed a half-life in [11] of 1.8 h.
In turn, `N[C@@H](CC(=O)N1CCNCC1)Cc1ccc(F)c(F)c1` returned an IC50 in [7] of 3.1 µM.
Regarding `Cl.N[C@@H](CC(=O)N1CCn2c(nnc2C(F)(F)C(F)(F)F)C1)Cc1cc(F)ccc1F`, the 50% inhibitory concentration (IC50) in [1] was over 100 µM; in data set [7], 0.103 µM; in data set [12] it was over 100 µM. Moreover, the clearance in data set [3] was determined as 109 mL/min/kg. Moreover, the bioavailability in [6] worked out at 1%. The highest level in data set [16] (Cmax) was 2 nM. In [11], this compound gave a half-life of 1.5 h.
Consider `Cl.N[C@@H](CC(=O)N1CCn2c(nnc2C(F)(F)C(F)(F)F)C1)Cc1cc(F)c(F)cc1F`, for which the 50% inhibitory concentration (IC50) in data set [1] is 78 µM; in [7], 0.071 µM; in [12], over 100 µM. For the same compound, the clearance in data set [3] turned out to be 58 mL/min/kg. The same compound yielded a bioavailability in [6] of 61%. Further, the Cmax in [16] is 160 nM. The half-life in data set [11] was 2.3 h.
